Published values from different studies.
Target: Casein kinase I isoform gamma-2 (CSNK1G2, Homo sapiens, UniProt P78368)

SMILES	effect on	action	method	tested at	measurement	value
CC(C)(O)[C@H]1CC[C@H](Nc2ccc3ncc(-c4cccc(C(F)(F)F)c4)n3n2)CC1	enzyme activity	inhibitor		1 µM	remaining activity	96.1%
CNC(=O)c1cc(Oc2ccc(NC(=O)Nc3ccc(Cl)c(C(F)(F)F)c3)cc2)ccn1	enzyme activity	inhibitor		0.3 µM	inhibition	5%
CC1=C(C#N)[C@@H](c2ccc3[nH]nc(C)c3c2)C(C#N)=C(c2ccc(Cl)cc2)N1	cell-free assay		competition with immobilised ligand	1 µM	remaining binding	100%
CCCS(=O)(=O)Nc1ccc(F)c(C(=O)c2c[nH]c3ncc(-c4ccc(Cl)cc4)cc23)c1F	enzyme activity	inhibitor		1 µM	inhibition	< 10%
C[C@H](NC(=O)c1cnc2n1[C@](C)(Cc1ccc(C#N)cc1)C(=O)N2c1cc(Cl)c(F)c(Cl)c1)C(=O)NC1(c2ccccn2)CC1	cell-free assay		competition with immobilised ligand	1 µM	remaining binding	90%
Nc1ncnc2occ(-c3ccc(NC(=O)Nc4cc(C(F)(F)F)ccc4F)cc3)c12	cell-free assay	inhibitor		20 µM	remaining signal	6.8%
COc1cc(/C=C/C(=O)CC(=O)/C=C/c2ccc(O)c(OC)c2)ccc1O	enzyme activity	inhibitor		1 µM	activity vs control	77%
COc1cc2ncnc(Nc3ccc(F)c(Cl)c3)c2cc1OCCCN1CCOCC1	cell-free assay			0.5 µM	remaining signal	98.1%
COc1cc2ncnc(Nc3ccc(Oc4ccccc4)cc3C)c2cc1OC	enzyme activity	inhibitor		1 µM	inhibition	5%
O=C1NC(=O)c2cc(Nc3ccc(F)cc3)c(Nc3ccc(F)cc3)cc21	cell-free assay			0.5 µM	remaining signal	97.5%
C[C@@H]1CN(c2cc(-c3n[nH]c4ccc(OC5(C)CC5)cc34)ncn2)C[C@H](C)O1	cell-free assay		competition with immobilised ligand	0.1 µM	remaining binding	100%
O=C(Nc1cnn(-c2csc(C(=O)NC3COC3)c2)c1)Nc1ccccc1Cl	enzyme activity	inhibitor		5 µM	remaining activity	98.5%
Cc1cc(NC(=O)c2cccc3cc(-c4cccc5[nH]nc(N)c45)ccc23)ccc1F	enzyme activity	inhibitor		0.1 µM	activity vs control	102%
CC(C)(C)c1nc(-c2cccc(NS(=O)(=O)c3c(F)cccc3F)c2F)c(-c2ccnc(N)n2)s1	enzyme activity	inhibitor	radiometric	1 µM	remaining activity	101%
COc1ccc2cc(OCC3(C(=O)O)CN(C(=O)c4ccc(F)cc4)C3)ccc2c1	cell-free assay		competition with immobilised ligand	1 µM	remaining binding	100%
CN(CCCC(F)(F)F)c1nccc(-c2cnn3ncccc23)n1	binding			1 µM	remaining binding	100%
C#Cc1cccc(Nc2ncnc3cc(OCCOC)c(OCCOC)cc23)c1	cell-free assay			0.5 µM	remaining signal	98.3%
COc1ccc2c(O[C@@H]3C[C@H]4C(=O)N[C@]5(C(=O)O)CC5/C=C\CCCCC[C@H](NC(=O)OC5CCCC5)C(=O)N4C3)cc(-c3csc(NC(=O)C(C)C)n3)nc2c1C (stereo partly shown)	cell-free assay		competition with immobilised ligand	1 µM	remaining binding	90%
C[C@@H]1CCN(C(=O)CC#N)C[C@@H]1N(C)c1ncnc2[nH]ccc12	cell-free assay	inhibitor		0.5 µM	remaining signal	95.4%
O=C(Nc1cnn(-c2csc(C(=O)NC3COC3)c2)c1)Nc1c(F)cccc1Cl	enzyme activity	inhibitor		5 µM	remaining activity	90.2%
CN1CCN(c2cnc3c(C4CCN(C(=O)c5ccc(OC(F)(F)F)cc5N)CC4)ncnc3c2)CC1	cell-free assay		competition with immobilised ligand	1 µM	remaining binding	100%
O=C(CSc1nc2nccnc2c(=O)n1CCc1ccccc1)Nc1nccs1	enzyme activity	inhibitor		10 µM	inhibition	14%
